# Hits are enriched below; roughly 10% of the tested compounds scored in any of these assays.
# PMI activator – phosphomannose isomerase (human) activation; 0.005% of 190,000 active; AID 1214; P34949; activation factor at 20 µM; purified human PMI, coupled resazurin fluorescence, 20 min; stronger effect = higher value; 1 = vehicle control, 0 substrate-free wells;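 active = activation factor of 2 or more at 20 µM, relative to plate controls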
# Target sequence (P34949 whole entry, looked up): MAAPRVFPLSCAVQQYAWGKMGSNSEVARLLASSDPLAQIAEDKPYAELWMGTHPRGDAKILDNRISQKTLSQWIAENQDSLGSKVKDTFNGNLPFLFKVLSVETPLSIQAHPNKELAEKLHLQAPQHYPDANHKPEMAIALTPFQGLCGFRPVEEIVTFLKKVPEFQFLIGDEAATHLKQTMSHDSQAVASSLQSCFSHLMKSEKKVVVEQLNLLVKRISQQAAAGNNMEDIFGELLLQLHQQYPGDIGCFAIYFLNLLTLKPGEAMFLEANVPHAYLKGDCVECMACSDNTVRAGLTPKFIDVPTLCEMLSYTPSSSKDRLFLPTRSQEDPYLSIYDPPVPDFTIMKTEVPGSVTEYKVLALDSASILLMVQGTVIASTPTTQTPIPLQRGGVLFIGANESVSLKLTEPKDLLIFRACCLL
# Diaphorase act – counter-screen for diaphorase-based assays: diaphorase activators and chemical reducers; 0.005% of 190,000 active; Diaphorase/resazurin coupled assay, resorufin fluorescence, 16 min; stronger effect = higher value; 1 = vehicle wells, 0 = NADH-free wells; AID 1229; activation factor at 20 µM;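 active = diaphorase activity raised at least twofold by the compound at 20 µM; inactive = activation factor below 2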
#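 Material: bacterial diaphorase enzyme (C. kluyveri); amount: enzyme 0.07 U/mL final; reagent: NADH substrate 0.114 mM plus resazurin dye 0.1 mM, final; doses: single compound dose of 20 µM, 1% DMSO final; timing: 16 min enzyme reaction, ambient temperature; measured by: fluorescence of resorufin, 544 nm excitation, 590 nm emission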
# PMI act satM6P – activators of human phosphomannose isomerase at near-saturating mannose 6-phosphate | coupled PMI enzyme assay, resazurin fluorescence, 20 min; stronger effect = higher value; 1 = untreated enzyme, 0 = substrate-free blank | 0.34% of 190,000 active | AID 1216 | activation factor at 20 µM | P34949;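 active = activation factor of 2 or more at 20 µM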
#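 Test system: human phosphomannose isomerase with PGI, G6PDH, diaphorase coupling enzymes; Amount: PMI at 15 ng/mL final; Reagent: Mannose-6-phosphate 1.0 mM (near-saturating) plus 0.22 mM NADP+; Timing: 20 min, room temperature; Technique: resorufin fluorescence at Ex 544/Em 590 nm; Dosing: 20 µM single dose.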
# Lmaj promast – inhibitors of Leishmania major promastigote growth; inhibition, % at 10 µM; 9% of 200,000 active; Leishmania major promastigotes, resazurin fluorescence viability; in the data active = inhibition above about 50%;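 also: promastigotes grown with compound for 44 hours at 28 °C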
# WT yeast gro inh – growth inhibition of WT yeast, mitochondrial fusion screen; mitochondrial fusion phenotypic screen, WT strain; inhibition, % at 10 µM; 2.1% of 190,000 active; in the data active = inhibition above about 58%; tested in S. cerevisiae
# L major 1uM – L. major promastigote growth inhibition, 1 uM repeat; inhibition, % at 1 µM; resazurin fluorescence, 48 h; 13% of 1,100 active; shares compounds with Lmaj promast;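 active = inhibition above about 50% in both repeat tests, limit read from the data; inconclusive = one repeat under the set limit, the other over it; inactive = both repeats under the set limit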
# * marks the source's active call; other numbers are inactive results; u = inconclusive; x = not tested or not shown.
SMILES,PMI activator,Diaphorase act,PMI act satM6P,Lmaj promast,WT yeast gro inh,L major 1uM
Cc1nc2c(-c3ccccc3)c(C)[nH]n2c(=O)c1Cc1ccccc1,1,1,1.1,36,13,x
COc1ccc(C(=O)NCC(c2ccc(F)cc2)N2CCOCC2)cc1S(=O)(=O)N1CCCC1 (stereo not given),0.9,0.9,0.8,-8,-4,x
COc1ccc(C(=O)/C=C/c2ccccc2)c(OC)c1,0.9,0.8,1,66*,5,10
CCSC1=N/C(=C\c2ccc(C)s2)C(=O)S1,0.8,0.9,0.9,83*,5,-16
c1cc2c(cc1C1CCCCC1)c1c3n2CCN=C3CCC1,0.9,1,0.9,101*,93*,15
N#CCc1c(C#N)c(N)nc(N2CCCC(CO)C2)c1C#N (stereo not given),0.9,0.8,0.6,4,11,x
CCc1ccc(N2CC(O)(c3cccs3)[N+]3=C2SCCC3)cc1 (stereo not given),1.1,1,1,72*,30,4
O=C1c2ccccc2NC(c2cn[nH]c2-c2ccccc2)N1O (stereo not given),1.6,0.9,1.7,-8,-14,x
CN1C(=O)C(c2nnc(Nc3cccc4ccccc34)s2)C2CC1(C)Oc1ccccc12 (stereo not given),1,0.9,1,72*,42,-10
CCOc1ncccc1C(=O)NCc1ccc(OC)c(OC)c1,1,0.9,1,-4,-1,x
CCOC(=O)c1cnc2c(OC)cccc2c1Nc1ccc2c(c1)OCCO2,0.9,0.8,0.8,53*,45,13
O=C(O)Cc1ccc(O)c(F)c1,1.1,1,1.1,-8,3,x
Cc1ccc(N=Cc2cc3c(cc2O)OC(N)=C(C#N)C3c2ccccc2)cc1 (stereo not given),0.9,0.9,0.9,2,14,x
COc1ccc(Cl)cc1C(=O)NNC(=O)CN1C(=O)C2CC=CCC2C1=O (stereo not given),1,0.9,0.9,-8,-6,x
Cc1cc(C(C)(C)C)cc(C)c1Cn1c2[n+](c3ccc(C(F)(F)F)cc31)CCCCC2,0.7,1.2,1,100*,25,37
Nc1c(C(O)(C(F)(F)F)C(F)(F)F)cc(C(O)(C(F)(F)F)C(F)(F)F)c2ccccc12,0.8,0.6,0.8,100*,33,-7
O=C(CCn1nnc2ccccc21)N/N=C\Cc1ccccc1,1.1,1,1,-1,-6,x
C=CCc1c(C)nc(SC)nc1Nc1ccc(C)cc1,0.8,0.8,0.9,97*,4,25
Cc1cc(C)n2nc3nc4c(cc3c2n1)CCCC4,0.9,0.8,1,72*,15,-20
C/C(=N/NC(=O)c1ccc(Cl)s1)c1ccc(NC(=O)COc2ccc(Cl)cc2)cc1,0.9,1,0.9,-3,22,x
O=C(CCCCCNC(=S)Nc1ccccc1)C[N+](=O)[O-],1,0.9,1,4,-25,x
S=C(NCc1ccccn1)Nc1ccc(Cl)cc1,0.9,0.9,0.9,-4,-6,x
CCc1nc2ccccc2c2nc3ccccc3n12,1,0.8,0.9,87*,11,-15
O=C(NC1CC1)c1cccc(Nc2ccc(-c3ccc4c(c3)OCCO4)nn2)c1,0.8,0.8,0.9,50*,-10,-15
Cc1ccc(OCCCCn2ccnc2)c(Cl)c1,0.9,1,1.1,98*,10,74*
SMILES,PMI activator,Diaphorase act,PMI act satM6P,Lmaj promast,WT yeast gro inh,L major 1uM
N#CC1=C(c2ccccc2)/C(=C/c2ccccc2)OC1=O,0.9,0.8,1,92*,42,1
CCC(=O)/C=C1/Sc2ccc(OC)cc2N1CCO,0.9,0.9,1,-7,-11,x
COc1ccc2c(c1)C(=O)[C@@H](O)[C@H](c1ccc(OC)c(Br)c1)O2,1.1,1,1.1,98*,25,-58
Cc1ccc(C)c(N2CCN(C(=O)c3ccc(CSc4nc5ccncc5[nH]4)cc3)CC2)c1,0.9,0.7,1,89*,1,u
CCCCCCc1cc2cc(C(=O)Nc3ccccc3)c(=O)oc2cc1O,1,1.1,1,86*,-9,4
CC(=O)OC1C(N2CCCCC2)c2c(ccc(/C=C/C(=O)N3CCCCC3)c2O)OC1(C)C (stereo not given),0.8,0.8,0.9,73*,-9,-22
Cc1ccc(N/N=C/c2c(O)cc(C)oc2=O)cc1,1.4,0.8,2.2*,87*,4,-12
CC(=O)C1=C(O)C=C(c2ccco2)CC1c1ccco1 (stereo not given),1.1,0.8,1,4,3,x
CCOC(=O)C1(Cc2cccc(F)c2)CCN(C2CCOCC2)CC1,1,0.9,1,47,7,x
CCC(/C=C1\Sc2ccc(OC)cc2N1CCO)=C\c1sc2ccc(OC)cc2[n+]1CCO,0.8,1,0.9,100*,84*,100*
COc1cccc(O)c1CN1CCCC(C(=O)c2cccc(C(F)(F)F)c2)C1 (stereo not given),0.9,0.9,0.9,21,39,x
Cc1c(C(=O)Nc2ccncc2)sc2nc(-c3ccc(F)cc3)cn12,0.9,0.8,0.9,99*,12,19
O=C1CC(Cc2ccccc2)C(=O)N1CCCn1ccnc1 (stereo not given),0.8,0.8,0.8,99*,14,-5
Cc1cccc(C(=O)OCc2cncs2)c1,0.9,1,0.8,1,-5,x
CC(=O)N1CCN(c2ccccc2NC(=O)Cc2ccc(Cl)cc2)CC1,0.9,0.8,0.9,-2,4,x
Cc1c(CCO)c(=O)[nH]n1C(=O)c1ccc(F)cc1,1,0.9,0.9,-3,42,x
O=C1OC(c2ccccc2)=C/C1=C/c1cccs1,1.1,0.9,1,26,19,x
O=C(O)c1ccc2c3c(ncnc13)-c1ccccc1C2=O,1.3,0.6,1.4,98*,-11,0
CCOC(=O)c1c(NC(=O)CSc2nnc(-c3c[nH]c4ccccc34)n2CCOC)sc2c1CCCC2,1,0.9,1,72*,5,-11
COc1ccc2cc3[n+](cc2c1OC)CCc1cc2c(cc1-3)OCO2,0.9,1,0.7,100*,10,76*
CCOC(=O)c1c(C)[nH]c(C)c1C(=O)CSc1nc2ccccc2n1CCC#N,0.9,0.9,1,1,-4,x
CCOC(=O)c1oc2ccccc2c1CN1CCN(C)CC1,1.1,0.9,1.2,-2,-2,x
O=C(Nc1ccccc1)C1=C[C@H](C2CCCCC2)C[C@H](OCc2ccc(CO)cc2)O1,0.8,0.6,0.8,38,40,x
CC(=O)c1ccc2noc(-c3ccc(Cl)cc3)c2c1,1.7,1,1.9,-6,-22,x
COc1ccc(C2C(C#N)=C(N)N(c3ccccc3C#N)C3=C2C(=O)CCC3)cc1CN1CCCC1 (stereo not given),0.9,0.8,0.9,-5,-2,x
COc1ccc(Cl)cc1NC(=S)N(Cc1cccnc1)Cc1ccco1,1.1,1,1.1,13,2,x
O=Nc1c2cc(-c3ccccc3)[nH]nc-2c2ccccc12,1,1.1,0.9,65*,58,54*
COc1cc(S(=O)(=O)NCC2CCCO2)ccc1Br (stereo not given),1,0.9,1,-4,-9,x

# Compound activity (PubChem BioAssay)
